Reference: ChEMBL document CHEMBL5715959, “Inhibition of histone methyltransferase EZH2 in Schistosoma mansoni in vitro by GSK343 reduces egg laying and decreases the expression of genes implicated in DNA replication and noncoding RNA metabolism” (2018)
The source made the active and inactive calls. The rule behind the calls is not given here.

Legend:
[1] = test system: Schistosoma mansoni; test: Antischistosomal activity against female Schistosoma mansoni assessed as down-regulated EED mRNA level at 20 uM incubated for 48 hrs by RT-qPCR analysis; type: functional, organism-based
Outline: (§1)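 Schistosomula (supplemented M169) or adult worms (supplemented RPMI) were treated 48 h with 20 μM GSK343 or 0.1% DMSO at 37°C, 5% CO2. qPCR normalizer genes were chosen from RNA-seq data as those with TPM >1 and a treated/control ratio of 0.9–1.1 that were not differentially expressed. Relative expression was calculated by comparative Ct; significance by t-test.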

[2] = test system: Schistosoma mansoni; test: Antischistosomal activity against Schistosoma mansoni assessed as down-regulated DNAse II protein mRNA level in schistosomula at 20 uM incubated for 48 hrs by RT-qPCR analysis; type: functional, organism-based; outline: as §1
[3] = test system: Schistosoma mansoni; test: Antischistosomal activity against Schistosoma mansoni assessed as increased caspase 3/7 activity at 20 uM incubated for 48 hrs by Caspase 3/7 reagent based luminescence assay; type: functional
Outline: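 2,000 schistosomula per well were kept in supplemented M169 with 20 μM GSK343 or 0.1% DMSO for 48 h. Medium was replaced, reporter lysis buffer added, then Caspase-Glo 3/7 reagent for 3 h in the dark with agitation before reading luminescence. The negative control lacked reagent. Three experiments, each with 20,000 schistosomula.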

[4] = test system: Schistosoma mansoni; test: Antischistosomal activity against adult Schistosoma mansoni assessed as increased H3K27ac level at 20 uM incubated for 48 hrs by Western blotting analysis; type: functional, organism-based
Outline: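 Fifty adult worm pairs were treated 48 h with 20 μM GSK343 or vehicle in supplemented RPMI/10% FBS, then lysed in Triton buffer. Nuclear pellets were acid-extracted overnight in 0.25 M HCl at 4°C and histones were TCA-concentrated. 10 μg went on 15% SDS-PAGE and nitrocellulose, probed with anti-H3K27me3, K9ac, K27ac or K4me3, then IRDye secondaries; infrared densitometry was normalized to anti-H3. Three biological replicates; t-test.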

[5] = test system: Schistosoma mansoni; test: Antischistosomal activity against adult female Schistosoma mansoni assessed as damaged tegument with extensive sloughing at 20 uM incubated for 24 to 48 hrs by scanning electron microscopy analysis; type: functional, organism-based; details: time 24-48 hrs
Outline: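 Adult couples were taken by perfusion into supplemented RPMI, one couple per well, and adapted 2 h at 37°C, 5% CO2. They were exposed to 20 μM GSK343 or 0.1% DMSO for 24 and 48 h. Fixation used modified Karnovsky with osmium post-fix, followed by ethanol dehydration, critical-point drying, gold sputtering and scanning electron microscopy of tegument surfaces.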

[6] = test system: Schistosoma mansoni; test: Antischistosomal activity against female Schistosoma mansoni assessed as down-regulated p14 mRNA level at 20 uM incubated for 48 hrs by RT-qPCR analysis; type: functional, organism-based
[7] = test system: Schistosoma mansoni; test: Antischistosomal activity against adult Schistosoma mansoni assessed as decreased motility incubated for 24 hrs by inverted microscope analysis relative to control; type: functional; design: scale not given: the % may be the effect or the level left
Outline: (§2)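 Paired adult worms were cultured in RPMI/10% FBS with antibiotics at 37°C, 5% CO2, with GSK343 or 0.1% DMSO. They were viewed by inverted microscope at 3, 6, 12, 24 and 48 h. Motility was scored on a 0–3 scale (3 full movement, 1.5 partial or immobile but alive, 0 dead); death meant no movement over more than 2 min. Pairing was recorded. Three experiments, each with 10 pairs; mean ± SD.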

[8] = test system: Schistosoma mansoni; test: Cytotoxicity against juvenile Schistosoma mansoni assessed as decrease in viability at 20 to 50 uM incubated for 24 hrs by CellTiter-Glo Luminescent assay relative to control; type: functional; details: dose 20-50 µM
Outline: (§3)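 Perfused juvenile worms cultured in supplemented RPMI (10% FBS, 37°C, 5% CO2), exposed 24 or 48 h to compound or 0.1% DMSO. Total parasite ATP read by luminescence, given as % of vehicle; three replicate experiments of 10 juveniles each, mean ± SD.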

[9] = test system: Schistosoma mansoni; test: Antischistosomal activity against juvenile Schistosoma mansoni assessed as damaged dorsal surface ridge at 20 to 50 uM incubated for 48 hrs by scanning electron microscopy analysis; type: functional, organism-based; details: dose 20-50 µM
Outline: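 Juvenile worms recovered by perfusion, five per well in supplemented RPMI (10% FBS, antibiotics, 37°C, 5% CO2), 2 h adaptation, then exposed 48 h to compound or 0.1% DMSO. Fixed in modified Karnovsky reagent (pH 7.4), washed in cacodylate buffer, post-fixed 1 h in 1% osmium tetroxide, ethanol-dehydrated, critical-point dried, gold-sputtered and imaged by scanning electron microscopy.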

[10] = test system: Schistosoma mansoni; test: Antischistosomal activity against female Schistosoma mansoni assessed as down-regulated Tyrosinase 2 mRNA level at 20 uM incubated for 48 hrs by RT-qPCR analysis; type: functional, organism-based; outline: as §1
[11] = test system: Schistosoma mansoni; test: Antischistosomal activity against Schistosoma mansoni assessed as lower growth rate at 20 uM incubated for 24 to 48 hrs by scanning electron microscopy analysis; type: functional; details: time 24-48 hrs
Outline: (§4)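 Newly transformed schistosomula were held 16 h in M169 with 2% FBS, serotonin, hypoxanthine, hydrocortisone, triiodothyronine and antibiotics at 37°C, 5% CO2, at 2,000 per well. They were then exposed to 20 μM GSK343 or 0.1% DMSO for 24 and 48 h. Fixation was modified Karnovsky (pH 7.4) with 1% osmium post-fix, then ethanol dehydration, critical-point drying, gold coating and SEM. Lengths came from three experiments, each with 20 schistosomula.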

[12] = test system: Schistosoma mansoni; test: Antischistosomal activity against Schistosoma mansoni assessed as change in size at 20 uM incubated for 24 hrs by scanning electron microscopy analysis; type: functional, organism-based; outline: as §4
[13] = test system: Schistosoma mansoni; test: Antischistosomal activity against Schistosoma mansoni assessed as increased H3K27me1 level in schistosomula at 20 uM incubated for 48 hrs by Western blotting analysis; type: functional, organism-based
Outline: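 About 10,000 schistosomula were treated 48 h with 20 μM GSK343 or vehicle, then sonicated in Triton X-100 lysis buffer with PMSF and protease inhibitors. Supernatant nuclear extract (BCA-quantified, 10 μg) was run on 15% SDS-PAGE and blotted to nitrocellulose. Blots were probed with mark-specific monoclonal antibodies, then IRDye secondaries; infrared imaging was used and signals were normalized to total H3. t-test.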

[14] = test system: Schistosoma mansoni; test: Cytotoxicity against Schistosoma mansoni assessed as decrease in viability at 20 uM incubated for 5 days by CellTiter-Glo Luminescent assay relative to control; type: functional; details: time 5 day
Outline: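 Newly transformed schistosomula pre-cultured 16 h in M169 with 2% FBS, serotonin, hypoxanthine, hydrocortisone, triiodothyronine and antibiotics at 37°C, 5% CO2, then 100–120 per well exposed up to 5 days to compound or 0.1% DMSO. ATP in intact larvae read by luminescence, expressed as % of vehicle; three replicate experiments, two-way ANOVA.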

[15] = test system: Schistosoma mansoni; test: Antischistosomal activity against female Schistosoma mansoni assessed as down-regulated ESP mRNA level at 20 uM incubated for 48 hrs by RT-qPCR analysis; type: functional, organism-based; outline: as §1
[16] = test system: Schistosoma mansoni; test: Antischistosomal activity against adult Schistosoma mansoni assessed as drastic reduction in pairing of couples at 50 uM incubated for 3 hrs by inverted microscope analysis relative to control; type: functional; design: scale not given: the % may be the effect or the level left; outline: as §2
[17] = test system: Schistosoma mansoni; test: Antischistosomal activity against female Schistosoma mansoni assessed as down-regulated EEFB1 mRNA level at 20 uM incubated for 48 hrs by RT-qPCR analysis; type: functional, organism-based; outline: as §1
[18] = test system: Schistosoma mansoni; test: Antischistosomal activity against adult Schistosoma mansoni assessed as reduction in pairing of couples at 20 uM incubated for 48 hrs by inverted microscope analysis relative to control; type: functional; design: scale not given: the % may be the effect or the level left; outline: as §2
[19] = test system: Schistosoma mansoni; test: Cytotoxicity against juvenile Schistosoma mansoni assessed as decrease in viability at 50 uM incubated for 48 hrs by CellTiter-Glo Luminescent assay relative to control; type: functional; outline: as §3

Activity [2]: Active | Activity [10]: Active
SMILES: CCCc1cc(C)[nH]c(=O)c1CNC(=O)c1cc(-c2ccnc(N3CCN(C)CC3)c2)cc2c1cnn2C(C)C
Activity [1]: Active | fold change (FC) [3]: 17 | Activity [4]: Active | Activity [5]: Active | Activity [6]: Active | Activity [7]: 50% | Activity [8]: 20% | Activity [9]: Active | fold change (FC) [11]: 4 | Activity [12]: inactive | Activity [13]: Active | Activity [14]: 70% | Activity [15]: Active | Activity [16]: ~0% | Activity [17]: Active | Activity [18]: ~50% | Activity [19]: 70%
